Results pooled from the literature.
Target: Serine/threonine-protein kinase 38 (STK38, Homo sapiens, UniProt Q15208)

| SMILES | assay | test system | setting | endpoint | value |
| --- | --- | --- | --- | --- | --- |
| CCCOc1ccc([C@@H]2[C@@H](C(=O)O)[C@H](c3ccc4c(c3)OCO4)CN2CC(=O)Nc2c(CC)cccc2CC)cc1 | cell-free assay, competition with immobilised ligand | – | 1 µM | remaining binding | 83% |
| Cn1c2c(c3ccc(Cl)c(Cl)c31)C(C#N)C(C)(C)NC2=O (stereo not shown) | thermal stability, DSF | – | 10 µM | ΔTm | 0.1 °C |
| O=C(Nc1cnc(Oc2ccc(F)cc2)nc1)N1CCc2ncccc2[C@@H]1c1ccc(F)cc1 | cell-free assay, competition with immobilised ligand | – | 1 µM | remaining binding | 91% |
| CCN1CCN(Cc2ccc(NC(=O)c3ccc(C)c(Oc4ccnc5[nH]ccc45)c3)cc2C(F)(F)F)CC1 | target engagement in cells, inhibitor, chemoproteomics | A-375 | 50 nM | inhibition | -11.4% |
| CC(C)(O)[C@H]1CC[C@H](Nc2ccc3ncc(-c4cccc(C(F)(F)F)c4)n3n2)CC1 | enzyme activity, inhibitor | – | 1 µM | remaining activity | 96.7% |
| Cc1c(NC(=O)c2cc(C(N)=O)nc3cc(F)ccc23)c(C(F)(F)F)nn1Cc1ccc(C#N)cc1 | cell-free assay, competition with immobilised ligand | – | 1 µM | remaining binding | 94% |
| Cn1c2c(Cl)c(Cl)ccc2c2cn[nH]c(=O)c21 | thermal stability, DSF | – | 10 µM | ΔTm | 0 °C |
| CC/C(=N\NC(=O)NCc1cccc(O)c1)c1ccc(O)c(C)c1O | enzyme activity, inhibitor | – | 0.1 µM | inhibition | 18.8% |
| N#CC1c2c([nH]c3c(Cl)c(Cl)ccc23)C(=O)NC12CCCCC2 (racemic) | thermal stability, DSF | – | 10 µM | ΔTm | 0.6 °C |
| Cc1sc(C(=O)NC2COC2)cc1-n1cc(NC(=O)Nc2c(F)cccc2Cl)cn1 | enzyme activity, inhibitor | – | 10 µM | remaining activity | 91.5% |
| Cn1c2c(c3ccc(Cl)c(Cl)c31)C(C#N)C1(CCNCC1)NC2=O (racemic) | thermal stability, DSF | – | 10 µM | ΔTm | 0.4 °C |
| COc1cc2c(N3CCN(C(=O)Nc4ccc(OC(C)C)cc4)CC3)ncnc2cc1OCCCN1CCCCC1 | cell-free assay | – | 0.5 µM | remaining signal | 99.1% |
| CCN1CCC2(CC1)NC(=O)c1c(c3ccc(Cl)c(Cl)c3n1C)C2C#N (racemic) | thermal stability, DSF | – | 10 µM | ΔTm | 0.1 °C |
| NS(=O)(=O)c1cc(NC(=O)C2(c3ccccc3Cl)CC2)ccc1Oc1cccc(Cl)c1 | cell-free assay, competition with immobilised ligand | – | 1 µM | remaining binding | 81% |
| C[S+]([O-])c1ccc(-c2nc(-c3ccncc3)c(-c3ccc(F)cc3)[nH]2)cc1 (stereo not shown) | cell-free assay | – | 0.5 µM | remaining signal | 105% |
| Cc1nc(Cc2cccc(C(F)(F)F)c2)sc1-c1ccc(C(N)=O)nc1 | cell-free assay, competition with immobilised ligand | – | 1 µM | remaining binding | 81% |
| CN1CCC2(CC1)NC(=O)c1c(c3ccc(Cl)c(Cl)c3n1C)C2C#N (racemic) | thermal stability, DSF | – | 10 µM | ΔTm | 0 °C |
| C[C@H](c1ccnc(Nc2nc3ccc(-c4cc(N(C)C)ncn4)cc3[nH]2)c1)N1CCN(C(=O)CC(F)(F)F)CC1 | cell-free assay, competition with immobilised ligand | – | 0.1 µM | remaining binding | 100% |
| c1nc2c(Nc3ccc4c(c3)OCCO4)nc(Nc3ccc4c(c3)OCCO4)nc2[nH]1 | enzyme activity, inhibitor | – | 10 µM | activity vs control | 73% |
